In ChEMBL document CHEMBL1134611, “Agonist activity at the kinin B1 receptor: structural requirements of the central tetrapeptide” (J Med Chem, 2001) one finds IA and pD2 data, which are given here for eight compounds.

The source made the active and inactive calls. No cut-off for these calls is given here. Numbered stars: 1 amine (or outer) side, 2 acyl side, 3 side chain; on linkers, the order of the positions; unused ones are H or OH. Square brackets hold non-standard residues; d marks the D form. Peptide text beside a SMILES is read from it. X2 = O=C(C1(N[*:1])CCCCCCCCCCC1)[*:2]; X1 = O=C(C1(N[*:1])CCCCCCCC1)[*:2]; 12Ado = NCCCCCCCCCCCC(=O)O; Ac8c = NC1(C(=O)O)CCCCCCC1; Ac7c = NC1(C(=O)O)CCCCCC1; Ac6c = NC1(C(=O)O)CCCCC1

The first test has as its target T1, B1 bradykinin receptor (Rattus norvegicus) (UniProt P97583).
T1 sequence (whole entry): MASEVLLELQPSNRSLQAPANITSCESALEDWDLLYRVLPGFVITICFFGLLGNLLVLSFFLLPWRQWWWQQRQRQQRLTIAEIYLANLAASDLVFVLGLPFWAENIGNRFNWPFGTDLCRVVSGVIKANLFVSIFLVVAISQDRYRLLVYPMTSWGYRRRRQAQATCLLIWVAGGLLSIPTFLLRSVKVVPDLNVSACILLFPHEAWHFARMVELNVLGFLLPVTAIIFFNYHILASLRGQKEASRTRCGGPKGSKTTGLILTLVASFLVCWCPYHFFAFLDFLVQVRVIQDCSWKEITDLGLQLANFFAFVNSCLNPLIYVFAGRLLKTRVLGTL
Put plainly: Agonistic activity against Bradykinin receptor B1 of rat ileum longitudinal smooth muscle; Inactive. Format: functional, tissue-based. A digest of the protocol:
(§1)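 Rat ileum longitudinal muscle-myenteric plexus strips in oxygenated (95% O2, 5% CO2) Krebs' solution with indomethacin and guanethidine (3 µM each), chlorpheniramine and atropine (1 µM each). Cumulative concentration-response curves of contraction, run with thiorphan, bestatin and captopril (1 µM each). pD2 = -log molar agonist concentration giving 50% of maximal effect; mean ± SEM, 4-10 experiments.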
Turning to `NCCCC[C@H](N)C(=O)N[C@@H](CCCN=C(N)N)C(=O)NC1(C(=O)N[C@@H](CO)C(=O)N2CCC[C@H]2C(=O)N[C@@H](Cc2ccccc2)C(=O)O)CCCCCC1` (H-KR[Ac7c]SPF-OH), the IA result was “inactive”. Consider H-KRGGGSPF-OH, for which the IA result is “inactive”.

The target in another test is T1, B1 bradykinin receptor (Rattus norvegicus). The experiment in a line: Agonistic activity against Bradykinin receptor B1 of rat ileum longitudinal smooth muscle. Format: functional, tissue-based. A digest of the protocol: as §1
The compound `NCCCC[C@H](N)C(=O)N[C@@H](CCCN=C(N)N)C(=O)NCCCCCCCCCCCC(=O)N[C@@H](CO)C(=O)N1CCC[C@H]1C(=O)N[C@@H](Cc1ccccc1)C(=O)O` (H-KR[12Ado]SPF-OH) had a pD2 of 6.

`NCCCC[C@H](N)C(=O)N[C@@H](CCCN=C(N)N)C(=O)NCC(=O)NC1(C(=O)NCC(=O)N[C@@H](CO)C(=O)N2CCC[C@H]2C(=O)N[C@@H](Cc2ccccc2)C(=O)O)CCCCCCCC1` (H-KRG[X1]GSPF-OH) yielded a pD2 of 5.4. On the same count and under the same terms, in the case of `NCCCC[C@H](N)C(=O)N[C@@H](CCCN=C(N)N)C(=O)NCC(=O)NC1(C(=O)NCC(=O)N[C@@H](CO)C(=O)N2CCC[C@H]2C(=O)N[C@@H](Cc2ccccc2)C(=O)O)CCCCCCCCCCC1` (H-KRG[X2]GSPF-OH) it was 5.5.

`NCCCC[C@H](N)C(=O)N[C@@H](CCCN=C(N)N)C(=O)NCC(=O)NC1(C(=O)NCC(=O)N[C@@H](CO)C(=O)N2CCC[C@H]2C(=O)N[C@@H](Cc2ccccc2)C(=O)O)CCCCCCC1` (H-KRG[Ac8c]GSPF-OH) registered a pD2 of 5.7.

The compound `NCCCC[C@H](N)C(=O)N[C@@H](CCCN=C(N)N)C(=O)NCC(=O)NC1(C(=O)NCC(=O)N[C@@H](CO)C(=O)N2CCC[C@H]2C(=O)N[C@@H](Cc2ccccc2)C(=O)O)CCCCC1` (H-KRG[Ac6c]GSPF-OH) returned a pD2 of 5.1. On the same count and under the same terms, in the case of `NCCCC[C@H](N)C(=O)N[C@@H](CCCN=C(N)N)C(=O)NCC(=O)NC1(C(=O)NCC(=O)N[C@@H](CO)C(=O)N2CCC[C@H]2C(=O)N[C@@H](Cc2ccccc2)C(=O)O)CCCCCC1` (H-KRG[Ac7c]GSPF-OH) it was 5.4.
